Data: ChEMBL document CHEMBL4325892, “4-tert-Pentylphenoxyalkyl derivatives - Histamine H3 receptor ligands and monoamine oxidase B inhibitors” (Bioorg Med Chem Lett, 2018)
pIC50, pKi: −log10 of the molar value.

Columns and labels:
[1] = target: Histamine H3 receptor (Homo sapiens, UniProt Q9Y5N1); assay: Displacement of [3H]-N-alpha-methylhistamine from human H3 receptor expressed in CHO-K1 cell membranes after 60 mins by microbeta2 scintillation counting analysis
Procedure, shortened: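 Radioligand binding with [3H]Nα-methylhistamine on membrane preparations from CHO-K1 cells stably expressing human H3 receptor; Ki reported as the mean of two independent experiments ± SEM.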

[2] = target: T1, Amine oxidase [flavin-containing] B (Homo sapiens, UniProt P27338); assay: Inhibition of human MAO-B expressed in baculovirus infected BTI insect cells using p-tyramine as substrate preincubated for 30 mins followed by substrate addition and measured after 1 hr by fluorescence-based Amplex Red MAO assay
T1 sequence (P27338 whole entry): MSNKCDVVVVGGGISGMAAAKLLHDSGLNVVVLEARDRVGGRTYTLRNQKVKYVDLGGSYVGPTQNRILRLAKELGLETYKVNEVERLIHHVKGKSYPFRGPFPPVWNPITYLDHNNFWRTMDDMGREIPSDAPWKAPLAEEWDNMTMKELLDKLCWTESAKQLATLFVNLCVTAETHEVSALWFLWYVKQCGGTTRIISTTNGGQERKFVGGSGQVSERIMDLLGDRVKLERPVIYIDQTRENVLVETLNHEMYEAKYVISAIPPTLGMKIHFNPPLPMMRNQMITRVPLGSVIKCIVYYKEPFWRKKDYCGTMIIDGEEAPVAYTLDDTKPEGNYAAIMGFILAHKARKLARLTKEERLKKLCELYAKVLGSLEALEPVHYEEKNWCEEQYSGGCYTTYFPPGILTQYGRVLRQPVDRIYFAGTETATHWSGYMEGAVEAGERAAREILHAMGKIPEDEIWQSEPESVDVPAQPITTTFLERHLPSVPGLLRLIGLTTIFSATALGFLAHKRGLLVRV

[3] = target: T2, MAO-A (Homo sapiens, UniProt P21397); assay: Inhibition of human MAO-A expressed in baculovirus infected BTI insect cells at 10 uM using p-tyramine as substrate preincubated for 30 mins followed by substrate addition and measured after 1 hr by fluorescence-based Amplex Red MAO assay relative to control; conditions: probe p-tyramine
T2 sequence (P21397 whole entry): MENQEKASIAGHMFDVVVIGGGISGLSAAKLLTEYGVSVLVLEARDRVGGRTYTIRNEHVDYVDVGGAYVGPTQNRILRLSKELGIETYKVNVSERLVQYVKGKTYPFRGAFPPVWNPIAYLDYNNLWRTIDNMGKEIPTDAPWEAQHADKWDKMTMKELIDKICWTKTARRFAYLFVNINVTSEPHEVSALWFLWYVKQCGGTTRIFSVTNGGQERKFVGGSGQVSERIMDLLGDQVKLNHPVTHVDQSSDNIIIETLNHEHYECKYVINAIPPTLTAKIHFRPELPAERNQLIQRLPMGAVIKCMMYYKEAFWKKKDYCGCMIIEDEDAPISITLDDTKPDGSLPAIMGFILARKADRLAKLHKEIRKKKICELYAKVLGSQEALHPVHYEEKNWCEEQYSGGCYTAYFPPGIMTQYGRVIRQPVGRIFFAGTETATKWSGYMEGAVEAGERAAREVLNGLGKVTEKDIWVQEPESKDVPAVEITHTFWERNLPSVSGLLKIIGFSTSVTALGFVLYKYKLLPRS

[4] = target: T1, Amine oxidase [flavin-containing] B; assay: Reversible inhibition of human MAO-B expressed in baculovirus infected BTI insect cells at IC80 preincubated with compound and p-tyramine for 22 mins followed by p-tyramine increase to 1 mM and measured every minute for 5 hrs by fluorescence assay
Procedure, shortened: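 Reversibility test: hMAO B preincubated with inhibitor in the presence of 10 μM para-tyramine. After 22 min, para-tyramine raised to 1 mM, then fluorescence read every minute for 5 h.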

[5] = target: T1, Amine oxidase [flavin-containing] B; assay: Inhibition of human MAO-B expressed in baculovirus infected BTI insect cells at 1 uM using p-tyramine as substrate preincubated for 30 mins followed by substrate addition and measured after 1 hr by fluorescence-based Amplex Red MAO assay relative to control
[6] = target: T1, Amine oxidase [flavin-containing] B; assay: Non-competitive inhibition of human MAO-B expressed in baculovirus infected BTI insect cells at 0.2 to 20 nM preincubated with compound and p-tyramine for 22 mins followed by p-tyramine increase to 1 mM and measured every minute for 5 hrs by Lineweaver-Burk plot analysis
Procedure, shortened: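 Kinetic mode study: hMAO B activity measured at inhibitor 0, 0.2, 0.5 and 20 nM, each across six para-tyramine concentrations (0.05, 0.1, 0.5, 1.0, 1.5, 2.0 mM) to assign inhibition type.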

Chain of Histamine H3 receptor (Q9Y5N1 whole entry): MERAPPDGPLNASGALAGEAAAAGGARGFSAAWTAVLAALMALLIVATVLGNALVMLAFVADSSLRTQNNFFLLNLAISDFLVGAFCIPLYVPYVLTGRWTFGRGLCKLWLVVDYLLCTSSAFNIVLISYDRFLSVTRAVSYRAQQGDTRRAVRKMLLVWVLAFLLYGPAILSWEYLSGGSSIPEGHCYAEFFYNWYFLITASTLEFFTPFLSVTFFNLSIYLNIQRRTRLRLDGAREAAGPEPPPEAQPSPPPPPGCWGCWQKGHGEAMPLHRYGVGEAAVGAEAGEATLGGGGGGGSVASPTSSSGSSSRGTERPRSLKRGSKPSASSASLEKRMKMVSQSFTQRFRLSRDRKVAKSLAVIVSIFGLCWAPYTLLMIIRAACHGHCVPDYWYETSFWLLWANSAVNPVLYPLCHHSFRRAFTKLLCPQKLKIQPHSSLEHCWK

SMILES	pKi [1]	pIC50 [2]	inhibition at 1 h, 10 µM [3] [%]	inhibition (INH) [4]	inhibition at 1 µM [5] [%]	inhibition (INH) [6]
CCC(C)(C)c1ccc(OCCCN2CCCCC2)cc1	7.43	7.72	14	Active	–	–
CCC(C)(C)c1ccc(OCCCCCN2CCCC(C)C2)cc1 (configuration not stated)	–	< 6.00	–	–	29	–
CCC(C)(C)c1ccc(OCCCCCN2CCCCC2)cc1	–	< 6.00	–	–	28	–
CCC(C)(C)c1ccc(OCCCCCCN2CCCCC2)cc1	–	< 6.00	–	–	21	–
CCC(C)(C)c1ccc(OCCCCCCCCN2CCC(C)CC2)cc1	–	< 6.00	–	–	37	–
CCC(C)(C)c1ccc(OCCCCN2CCCC(C)C2)cc1 (configuration not stated)	–	5.91	–	–	–	–
CCC(C)(C)c1ccc(OCCCCCCCN2CCCCC2)cc1	–	< 6.00	–	–	18	–
CCC(C)(C)c1ccc(OCCCCCCCN2CCCCCC2)cc1	–	5.83	–	–	–	–
CCC(C)(C)c1ccc(OCCCCCCCCN2CCCCCC2)cc1	–	< 6.00	–	–	40	–
CCC(C)(C)c1ccc(OCCCCCN2CCC(C)CC2)cc1	–	< 6.00	–	–	48	–
CCC(C)(C)c1ccc(OCCCCN2CCCCC2)cc1	–	6.42	10	–	–	–
CCC(C)(C)c1ccc(OCCCCCCCN2CCC(C)CC2)cc1	–	< 6.00	–	–	35	–
CCC(C)(C)c1ccc(OCCCCN2CCCCCC2)cc1	–	6.22	–	–	–	–
CCC(C)(C)c1ccc(OCCCCCN2CCCCCC2)cc1	–	5.95	–	–	–	–
CCC(C)(C)c1ccc(OCCCCCCCCN2CCCC(C)C2)cc1 (configuration not stated)	–	< 6.00	–	–	33	–
CCC(C)(C)c1ccc(OCCCCCCN2CCC(C)CC2)cc1	–	< 6.00	–	–	37	–
CCC(C)(C)c1ccc(OCCCCCCN2CCCC(C)C2)cc1 (configuration not stated)	–	< 6.00	–	–	46	–
CCC(C)(C)c1ccc(OCCCCCCCN2CCCC(C)C2)cc1 (configuration not stated)	–	< 6.00	–	–	35	–
CCC(C)(C)c1ccc(OCCCCN2CCC(C)CC2)cc1	–	< 6.00	–	–	47	–
CCC(C)(C)c1ccc(OCCCCCCCCN2CCCCC2)cc1	–	< 6.00	–	–	22	–
CCC(C)(C)c1ccc(OCCCCCCN2CCCCCC2)cc1	–	6.41	–	–	–	–
CCC(C)(C)c1ccc(OCCCN2CCCCC2C)cc1 (configuration not stated)	6.36	7.70	5	Active	–	–
CCC(C)(C)c1ccc(OCCCN2C(C)CCCC2C)cc1 (configuration not stated)	6.85	7.66	5	Active	–	–
CCC(C)(C)c1ccc(OCCCN2CCC(C)CC2)cc1	6.83	5.68	–	–	–	–
CCC(C)(C)c1ccc(OCCCN2CCCCCC2)cc1	6.53	7.19	12	–	–	–
CCC(C)(C)c1ccc(OCCCN2CC(C)CC(C)C2)cc1 (configuration not stated)	6.12	6.02	7	–	–	–
CCC(C)(C)c1ccc(OCCCN2CCCC(C)(C)C2)cc1	< 6.00	6.38	7	–	–	–
CCC(C)(C)c1ccc(OCCCN2CCCC(C)C2)cc1 (configuration not stated)	7.00	6.37	11	–	–	–
CCC(C)(C)c1ccc(OCCCN2CCCC2)cc1	7.20	8.35	5	Active	–	Active
C[C@H](NCc1ccc(OCc2cccc(F)c2)cc1)C(N)=O [SAFINAMIDE]	–	–	–	Active	–	–
